The values below come from ChEMBL document CHEMBL1141365, “A novel series of highly selective inhibitors of MMP-3” (Bioorg Med Chem Lett, 2007).

Molecules are shown by their SMILES. ≈ marks a conversion by molar mass, not a printed value.

In series [1] the target is Stromelysin-1 (Homo sapiens, UniProt P08254). The experiment in a line: Inhibition of MMP3. The method, boiled down: (§1)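 Catalytic-domain enzyme; 1 µM stock activated with APMA (1 mM, 1 h at 37 °C for MMP-2; 2 mM, 3 h at 37 °C for MMP-3), then diluted to 10 nM in Tris–HCl buffer. Assay used 0.1 nM enzyme and 5 µM fluorogenic substrate Mca-Arg-Pro-Lys-Tyr-Ala-Nva-Trp-Met-Lys(Dnp)-NH2. Inhibitor (≤1% DMSO) preincubated with enzyme 15 min at 37 °C. After substrate, 1 h at 37 °C; fluorescence read at ex 328/em 393 nm. IC50 taken from concentration–response curves as the geometric mean of ≥3 experiments.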
Stromelysin-1, sequence (P08254 whole entry): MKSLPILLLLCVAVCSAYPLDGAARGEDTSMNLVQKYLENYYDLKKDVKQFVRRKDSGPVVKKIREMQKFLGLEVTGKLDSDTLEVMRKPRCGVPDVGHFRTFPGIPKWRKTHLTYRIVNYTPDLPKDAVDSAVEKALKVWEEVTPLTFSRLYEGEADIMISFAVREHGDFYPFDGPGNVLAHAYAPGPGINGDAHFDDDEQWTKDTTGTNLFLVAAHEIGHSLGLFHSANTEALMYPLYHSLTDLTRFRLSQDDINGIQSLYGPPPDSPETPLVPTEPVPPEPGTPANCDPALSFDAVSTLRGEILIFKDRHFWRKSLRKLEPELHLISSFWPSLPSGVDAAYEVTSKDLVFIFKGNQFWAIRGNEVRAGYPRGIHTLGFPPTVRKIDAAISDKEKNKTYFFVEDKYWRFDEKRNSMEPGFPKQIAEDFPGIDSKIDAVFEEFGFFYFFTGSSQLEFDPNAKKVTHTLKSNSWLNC

Series [2] deals with 72 kDa type IV collagenase (Homo sapiens, UniProt P08253). The experiment in a line: Inhibition of MMP2. In short, it runs like this: as §1
72 kDa type IV collagenase, sequence (P08253 whole entry): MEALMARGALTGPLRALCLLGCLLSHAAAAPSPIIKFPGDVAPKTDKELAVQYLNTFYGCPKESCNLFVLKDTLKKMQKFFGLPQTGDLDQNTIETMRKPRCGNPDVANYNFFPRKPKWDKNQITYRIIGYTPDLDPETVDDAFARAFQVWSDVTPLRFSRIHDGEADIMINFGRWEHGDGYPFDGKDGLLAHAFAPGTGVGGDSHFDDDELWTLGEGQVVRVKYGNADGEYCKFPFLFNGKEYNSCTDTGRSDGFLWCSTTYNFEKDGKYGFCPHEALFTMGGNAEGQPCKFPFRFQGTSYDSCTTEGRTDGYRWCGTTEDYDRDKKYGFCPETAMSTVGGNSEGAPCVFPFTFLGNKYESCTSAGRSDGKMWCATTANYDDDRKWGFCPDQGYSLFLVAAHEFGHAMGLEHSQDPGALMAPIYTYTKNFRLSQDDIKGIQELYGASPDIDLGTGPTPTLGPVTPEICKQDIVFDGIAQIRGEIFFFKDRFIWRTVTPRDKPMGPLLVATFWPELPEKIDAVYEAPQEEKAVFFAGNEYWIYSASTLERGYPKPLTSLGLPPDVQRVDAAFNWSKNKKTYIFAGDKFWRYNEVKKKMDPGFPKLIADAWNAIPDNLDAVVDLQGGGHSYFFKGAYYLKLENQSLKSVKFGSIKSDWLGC
Series [3] in a line: Selectivity for MMP3 over MMP2.
For series [4], the target named is Matrix metalloproteinase-14 (Homo sapiens, UniProt P50281). Description: Inhibition of MMP14.
Series [5] in a line: Aqueous solubility of the compound. It is filed as physicochemical. The method, boiled down: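 Solubility in aqueous media determined across pH 1, 5, 7, 9 and 11.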
Series [6] concerns the target Matrix metalloproteinase-9 (Homo sapiens, UniProt P14780). Description: Inhibition of MMP9.
The target in series [7] is T1, Interstitial collagenase (Homo sapiens, UniProt P03956).
T1 sequence (P03956 whole entry): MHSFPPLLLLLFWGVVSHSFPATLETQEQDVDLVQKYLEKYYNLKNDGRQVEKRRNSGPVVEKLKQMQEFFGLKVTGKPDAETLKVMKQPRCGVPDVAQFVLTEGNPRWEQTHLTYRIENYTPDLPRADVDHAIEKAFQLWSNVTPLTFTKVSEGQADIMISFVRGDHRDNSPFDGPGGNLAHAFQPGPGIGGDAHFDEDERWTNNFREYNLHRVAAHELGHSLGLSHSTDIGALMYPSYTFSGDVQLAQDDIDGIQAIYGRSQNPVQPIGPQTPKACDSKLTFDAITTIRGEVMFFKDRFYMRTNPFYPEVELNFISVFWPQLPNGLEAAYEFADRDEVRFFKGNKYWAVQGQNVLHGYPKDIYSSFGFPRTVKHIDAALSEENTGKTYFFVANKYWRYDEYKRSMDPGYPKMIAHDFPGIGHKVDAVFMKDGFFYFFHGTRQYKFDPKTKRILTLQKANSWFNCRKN
The experiment in a line: Inhibition of MMP1.

Series [8] addresses Collagenase 3 (Homo sapiens, UniProt P45452). The experiment in a line: Inhibition of MMP13.

Matrix metalloproteinase-9, sequence (P14780 whole entry): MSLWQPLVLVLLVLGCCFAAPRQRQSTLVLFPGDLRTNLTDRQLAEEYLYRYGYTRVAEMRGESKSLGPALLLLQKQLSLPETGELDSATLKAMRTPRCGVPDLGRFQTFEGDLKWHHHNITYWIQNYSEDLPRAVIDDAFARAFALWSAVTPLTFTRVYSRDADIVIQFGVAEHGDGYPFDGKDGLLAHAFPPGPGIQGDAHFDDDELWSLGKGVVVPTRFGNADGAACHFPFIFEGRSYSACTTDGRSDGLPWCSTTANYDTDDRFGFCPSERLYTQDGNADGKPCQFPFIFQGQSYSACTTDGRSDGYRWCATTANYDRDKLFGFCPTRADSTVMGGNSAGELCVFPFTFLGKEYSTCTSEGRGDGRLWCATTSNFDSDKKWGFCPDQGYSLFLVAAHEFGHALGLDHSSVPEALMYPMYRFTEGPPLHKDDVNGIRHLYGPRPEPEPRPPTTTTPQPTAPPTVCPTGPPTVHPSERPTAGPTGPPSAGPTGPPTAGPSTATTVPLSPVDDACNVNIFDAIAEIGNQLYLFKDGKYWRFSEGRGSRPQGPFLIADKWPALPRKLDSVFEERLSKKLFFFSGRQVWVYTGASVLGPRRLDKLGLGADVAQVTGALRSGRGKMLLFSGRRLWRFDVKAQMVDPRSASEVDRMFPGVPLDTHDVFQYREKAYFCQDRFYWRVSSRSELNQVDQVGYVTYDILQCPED

On to `COCCOc1cccc(-c2ccc(C3CCN(S(=O)(=O)C(C)(C)C(=O)NO)CC3)cc2C)c1`, for which the results for the half-maximal inhibitory concentration (IC50) in series [1] and in series [2] were 3 nM and 853 nM, respectively.

For `O=C(CS(=O)(=O)N1CC=C(c2ccc(-c3ccccc3)c(C(F)(F)F)c2)CC1)NO`, the IC50 in series [1] was 960 nM; in series [2], 3080 nM.

For `O=C(CS(=O)(=O)N1CCC(c2ccc(-c3ccccc3)cc2)CC1)NO`, the Selectivity ratio in series [3] was under 2.

For the compound `CCc1cccc(-c2ccc(C3=CCN(S(=O)(=O)CC(=O)NO)CC3)cc2C)c1`, the figures for the IC50 in series [1] and in series [2] were 31 nM and 1210 nM, respectively.

Turning to `CCc1cc(C2=CCN(S(=O)(=O)CC(=O)NO)CC2)ccc1-c1ccccc1`, the IC50 in series [1] was found to be 420 nM; in series [2] it was 4380 nM.

On to `O=C(CS(=O)(=O)N1CCC(c2ccc(Oc3ccccc3)cc2)CC1)NO`, for which, in series [1], half-maximal inhibition (IC50) required 205 nM. Besides, in series [3], the Selectivity ratio was under 2.

On to `COCc1cccc(-c2ccc(C3=CCN(S(=O)(=O)CC(=O)NO)CC3)cc2C)c1`, for which the IC50 in series [1] stood at 3 nM; in series [2] it was 196 nM.

Regarding `O=C(CS(=O)(=O)N1CC=C(c2ccc(-c3ccccc3)cc2)CC1)NO`, the half-inhibitory concentration (IC50) was determined as 6 nM in series [1] and 9 nM in series [2]. Also, the Selectivity ratio in series [3] is under 2.

On to `Cc1cc(C2=CCN(S(=O)(=O)CC(=O)NO)CC2)ccc1-c1cccc(OC(F)(F)F)c1`, for which the IC50 was determined as 51 nM in series [1] and 173 nM in series [2].

As to `Cc1cc(C2CCN(S(=O)(=O)C(C)(C)C(=O)NO)CC2)ccc1-c1cccc(OCCO)c1`, the concentration for half-maximal inhibition (IC50) in series [1] was 1 nM; in series [2] it was 262 nM; in series [4], 1710 nM; in series [6] it was 406 nM; in series [7] it was 3230 nM. Further, the solubility in series [5] came to 1 µg/mL (≈ 2.1 µM).

Turning to `CCOc1cccc(-c2ccc(C3CCN(S(=O)(=O)C(C)(C)C(=O)NO)CC3)cc2C)c1`, the IC50 amounted to 2 nM in series [1] and 457 nM in series [2].

Regarding `Cc1cc(C2=CCN(S(=O)(=O)CC(=O)NO)CC2)ccc1-c1ccccc1`, the concentration for half-maximal inhibition (IC50) in series [2] was determined as 320 nM.

Consider `CCOc1cccc(-c2ccc(C3=CCN(S(=O)(=O)CC(=O)NO)CC3)cc2C)c1`, for which the 50% inhibitory concentration (IC50) in series [1] is 4 nM; in series [2] it was 998 nM. In series [5], this compound showed a solubility of under 1 µg/mL.

Take `O=C(CS(=O)(=O)N1CC=C(c2ccc(-c3ccccc3)c(F)c2)CC1)NO`: the IC50 in series [1] came to 3 nM; in series [2], 17 nM.

For `Cc1cc(C2CCN(S(=O)(=O)C(C)(C)C(=O)NO)CC2)ccc1-c1cccc(OCCN(C)C)c1`, the IC50 stood at 1 nM in series [1] and 534 nM in series [2].

In the case of `O=C(CS(=O)(=O)N1CC=C(c2ccc(-c3ccccc3)c(Cl)c2)CC1)NO`, the half-maximal inhibitory concentration (IC50) in series [1] was determined as 55 nM; in series [2], 620 nM.

Regarding `Cc1cc(C2CCN(S(=O)(=O)C(C)(C)C(=O)NO)CC2)ccc1-c1cccc(OCCN)c1`, the half-maximal inhibitory concentration (IC50) is 0.4 nM in series [1] and 188 nM in series [2].

`O=C(CS(=O)(=O)N1CC(c2ccc(-c3ccccc3)cc2)C1)NO` had an IC50 in series [1] of 161 nM. The Selectivity ratio in series [3] was under 2.

In turn, `O=C(CS(=O)(=O)N1CC(Oc2ccc(-c3ccccc3)cc2)C1)NO` yielded an IC50 in series [1] of 84 nM. Moreover, the Selectivity ratio in series [3] is under 2.

For the compound `CNCCOc1cccc(-c2ccc(C3CCN(S(=O)(=O)C(C)(C)C(=O)NO)CC3)cc2C)c1`, the IC50 was found to be 0.3 nM in series [1] and 196 nM in series [2].

Take `CN(CCc1ccc(-c2ccccc2)cc1)S(=O)(=O)CC(=O)NO`: half-maximal inhibition in series [1] (IC50) required 164 nM. In addition, in series [3], the Selectivity ratio is under 2.

For the compound `Cc1cccc(-c2ccc(C3=CCN(S(=O)(=O)CC(=O)NO)CC3)cc2C)c1`, the IC50 stood at 4 nM in series [1] and 776 nM in series [2].

On to `Cc1cc(C2CCN(S(=O)(=O)C(C)(C)C(=O)NO)CC2)ccc1-c1cccc(OCCO)n1`, for which the half-maximal inhibitory concentration (IC50) was determined as 1 nM in series [1]; 529 nM in series [2]; 20100 nM in series [4]; 2420 nM in series [6]; 14000 nM in series [7]. Further, the concentration in solution in series [5] (solubility) was 1 µg/mL (≈ 2.09 µM).

As to `CN(Cc1ccc(-c2ccccc2)cc1)S(=O)(=O)CC(=O)NO`, in series [1], the IC50 stood at 378 nM. Moreover, the Selectivity ratio in series [3] was under 2.

`CN(CCCc1ccc(-c2ccccc2)cc1)S(=O)(=O)CC(=O)NO`: the concentration for half-maximal inhibition (IC50) in series [1] turned out to be 174 nM. The Selectivity ratio in series [3] is under 2.

For the compound `COc1cccc(-c2ccc(C3=CCN(S(=O)(=O)CC(=O)NO)CC3)cc2C)c1`, the concentration for half-maximal inhibition (IC50) in series [1] was 5 nM; in series [2], 222 nM.

`COC[C@@H](NC(=O)[C@@H](NC(=O)[C@H](CCCc1ccc(-c2ccccc2)c(C)c1)CC(=O)O)C(C)(C)C)c1ccccc1`: the IC50 in series [8] is 2300 nM; in series [1], 23 nM; in series [4], 66900 nM; in series [6] it was 30400 nM; in series [7], over 100000 nM.
